In brackets after ≈: the same amount, converted by molar mass. Activity calls are given as the source filed them. The calls are words filed in the database; no cut-off is given here.
Legend:
[1] = Cmax in Escherichia coli ATCC 35218 infected Wistar rat tissue cage fluid at 100 mg/kg/day, ip measured on day 4; format: ADME, organism-based, Interstitial fluid; parameters: dose 100 mg/kg/day, route intraperitoneal
Staphylococcus aureus [2] = experiment: (§1) Antimicrobial activity against […] Staphylococcus aureus ATCC 29213 tissue cage Wistar rat infected model assessed as bacterial load reduction at 100 mg/kg/day, ip treated for 14 days measured 24 hrs after last dose (reference value: 7.2 +/- 0.6 logCFU/ml); format: functional; conditions: route intraperitoneal
Staphylococcus aureus [3] = experiment: as §1, with “logCFU/ml) co-treated with 25 mg/kg rifampin, ip bid” for “logCFU/ml)”; format: functional
Staphylococcus aureus [4] = experiment: (§2) Antimicrobial activity against […] Staphylococcus aureus ATCC 29213 tissue cage Wistar rat infected model assessed as bacterial load reduction at 100 mg/kg/day, ip treated for 7 days measured 24 hrs after last dose (reference value: 6.8 +/-0.8 logCFU/ml); format: functional; conditions: route intraperitoneal
Staphylococcus aureus [5] = experiment: as §2, with “logCFU/ml) co-treated with 25 mg/kg rifampin, ip bid” for “logCFU/ml)”; format: functional
[6] = AUC in Escherichia coli ATCC 35218 infected Wistar rat serum at 100 mg/kg/day, ip measured on day 4; format: ADME, organism-based; parameters: route intraperitoneal
[7] = AUC in Escherichia coli ATCC 35218 infected Wistar rat serum at 50 mg/kg/day, ip measured on day 4; format: ADME, organism-based; parameters: route intraperitoneal
Staphylococcus aureus [8] = experiment: (§3) Antimicrobial activity against methicillin-resistant Staphylococcus aureus ATCC 29213 tissue cage Wistar rat infected model assessed as bacterial load reduction at 50 mg/kg/day, ip treated for 7 days measured 24 hrs after last dose (reference value: 6.8 +/-0.8 logCFU/ml); format: functional; conditions: route intraperitoneal
Staphylococcus aureus [9] = experiment: as §3, with “logCFU/ml) co-treated with 25 mg/kg rifampin, ip bid” for “logCFU/ml)”; format: functional
[10] = Cmax in Escherichia coli ATCC 35218 infected Wistar rat tissue cage fluid at 50 mg/kg/day, ip measured on day 4; format: ADME, organism-based, Interstitial fluid; parameters: dose 50 mg/kg/day, route intraperitoneal
Staphylococcus aureus [11] = experiment: as §1, with “coverslip” for “tissue cage”, “5.4” for “7.2”, “1” for “0.6”, “logCFU/ml) co-treated with 25 mg/kg rifampin, ip bid” for “logCFU/ml)”; format: functional
[12] = AUC in Escherichia coli ATCC 35218 infected Wistar rat tissue cage fluid at 50 mg/kg/day, ip measured on day 4; format: ADME, organism-based; parameters: route intraperitoneal
Staphylococcus aureus [13] = experiment: Antimicrobial activity against […] Staphylococcus aureus ATCC 29213 at 2 times MIC in presence of rifampin; format: functional, organism-based
Outline: (§4)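 24-h killing curves in log phase using subinhibitory and clinically available concentrations, single drug or with rifampin. Bactericidal activity is a ≥3-log10 CFU/ml fall from the initial inoculum at 24 h.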

Staphylococcus aureus [14] = experiment: Antimicrobial activity against stationary phase culture of […] Staphylococcus aureus ATCC 29213 by macrodilution method; format: functional
Outline: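 Macrodilution MIC and MBC. MIC: lowest concentration inhibiting macroscopic growth. MBC: lowest concentration killing 99.9% of the initial inoculum. Log-phase cultures were used, and MBC was also determined in stationary phase. Subcultures were streaked down the plate centre and left to dry before spreading, to avoid carryover.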

[15] = AUC in Escherichia coli ATCC 35218 infected Wistar rat tissue cage fluid at 100 mg/kg/day, ip measured on day 4; format: ADME, organism-based; parameters: route intraperitoneal
Staphylococcus aureus [16] = experiment: Antimicrobial activity against […] Staphylococcus aureus ATCC 29213 coverslip Wistar rat infected model assessed as bacterial load reduction at 100 mg/kg/day, ip treated for 14 days measured 24 hrs after last dose (reference value: 5.4 +/- 1 logCFU/ml); format: functional; conditions: route intraperitoneal
[17] = Ratio of AUC in Wistar rat tissue cage fluid to MIC for Staphylococcus epidermidis ATCC 27626 at 25 mg/kg, ip measured on day 4; format: functional; conditions: route intraperitoneal
[18] = Cmax in Staphylococcus epidermidis ATCC 27626 infected Wistar rat tissue cage fluid at 25 mg/kg, ip measured on day 4; format: ADME, organism-based; parameters: dose 25 mg/kg, route intraperitoneal
[19] = Ratio of Cmax in Wistar rat tissue cage fluid to MIC for Staphylococcus epidermidis ATCC 27626 at 25 mg/kg, ip measured on day 4; format: functional; conditions: route intraperitoneal
[20] = AUC in Staphylococcus epidermidis ATCC 27626 infected Wistar rat serum at 25 mg/kg, ip measured on day 4; format: ADME, organism-based; parameters: dose 25 mg/kg, route intraperitoneal
Staphylococcus aureus [21] = experiment: Antimicrobial activity against […] Staphylococcus aureus ATCC 29213 tissue cage Wistar rat infected model assessed as bacterial load reduction at 25 mg/kg, ip bid treated for 7 days measured 24 hrs after last dose (reference value: 6.8 +/-0.8 logCFU/ml); format: functional; conditions: route intraperitoneal
[22] = AUC in Staphylococcus epidermidis ATCC 27626 infected Wistar rat tissue cage fluid at 25 mg/kg, ip measured on day 4; format: ADME, organism-based; parameters: dose 25 mg/kg, route intraperitoneal
Staphylococcus aureus [23] = experiment: Bactericidal activity against log phase culture of […] Staphylococcus aureus ATCC 29213 at 8 times MIC; format: functional, organism-based; outline: as §4

**Q.** Which results are given for `C[C@H]1COc2c(N3CCN(C)CC3)c(F)cc3c(=O)c(C(=O)O)cn1c23.C[C@H]1COc2c(N3CCN(C)CC3)c(F)cc3c(=O)c(C(=O)O)cn1c23.O` [LEVOFLOXACIN]?
**A.** Cmax [1]: 12000 ng/mL; log10CFU/ml (Staphylococcus aureus [2]): 2.9; log10CFU/ml (Staphylococcus aureus [3]): 3.37; log10CFU/ml (Staphylococcus aureus [4]): 6.74; log10CFU/ml (Staphylococcus aureus [5]): 6.74; AUC [6]: 106 µg·h/mL; AUC [7]: 77 µg·h/mL; log10CFU/ml (Staphylococcus aureus [8]): 6.4; log10CFU/ml (Staphylococcus aureus [9]): 6.7; Cmax [10]: 6000 ng/mL; log10CFU/ml (Staphylococcus aureus [11]): 3.36; AUC [12]: 68 µg·h/mL; inhibition (Staphylococcus aureus [13]): inactive; MBC (Staphylococcus aureus [14]): > 8 µg/mL; AUC [15]: 117 µg·h/mL; log10CFU/ml (Staphylococcus aureus [16]): 2.24

**Q.** For `CO[C@H]1/C=C/O[C@@]2(C)Oc3c(C)c(O)c4c(O)c(c(/C=N/N5CCN(C)CC5)c(O)c4c3C2=O)NC(=O)/C(C)=C\C=C\[C@H](C)[C@H](O)[C@@H](C)[C@@H](O)[C@@H](C)[C@H](OC(C)=O)[C@@H]1C` [RIFAMPIN], which Ratio [17] is on record?
**A.** 20260

**Q.** And the Cmax [18]?
**A.** 6600 ng/mL

**Q.** And the Ratio [19]?
**A.** 440

**Q.** What about the AUC [20] of the same molecule?
**A.** 277 µg·h/mL

**Q.** What about the log10CFU/ml (Staphylococcus aureus [21]) of the same molecule?
**A.** 6.9

**Q.** What about the AUC [22] of the same molecule?
**A.** 304 µg·h/mL

**Q.** And the Activity (Staphylococcus aureus [23])?
**A.** Active

**Q.** What about the MBC (Staphylococcus aureus [14]) of the same molecule?
**A.** 4 µg/mL (≈ 4.86 µM)

— ChEMBL document CHEMBL1687713 (Antimicrob Agents Chemother, 2008)
